# Compound activity: PubChem BioAssay, several laboratories
# CHOP inhibitor – inhibitors of CHOP promoter induction, primary screen, cell-based, unfolded protein response, luciferase reporter; CHO-K1 CHOP-promoter luciferase, tunicamycin-induced, 15-18 h; inhibition, % at 10 µM; 220,000 tested, 3.8% active; AID 2732, 2010;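 active = compounds that reduced the stress-induced luciferase reporter signal by more than about 70% of percent inhibition, limit read from the data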
# UPR XBP1 act – activators of adaptive XBP1 UPR arm, primary screen, cell-based, CHO-XBP1 luciferase reporter, luminescence, uHTS | activation, % at 20 µM | AID 463104, 2010 | 330,000 tested, 0.33% active | IRE1-XBP1 UPR activation; percent of tunicamycin response, DMSO as zero;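 active = versus positive control, 20 µM dose yields 30% or more activation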
#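 Material: IRE1-XBP1 luciferase reporter CHO line / Quantity: one thousand reporter cells per well / Buffer or medium: F12 with 10% serum / Compound: 20 µM single concentration, DMSO 1% / Times: 6 h treatment, 37 °C / Detection: Steady-Glo luciferase glow luminescence, 10 min after reagent addition / Benchmarks: tunicamycin high, DMSO low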
# PvdQ inh – P. aeruginosa PvdQ acylase inhibitors, primary screen, biochemical, fluorescence, plate reader and imaging, single point; PvdQ acylase [Pseudomonas aeruginosa LESB58]; purified PvdQ acylase; inhibition, % at 10 µM; 340,000 tested, 0.063% active; AID 488965, 2010; in the data active = inhibition above about 30%, passing the limit was not always enough
# UPR CHOP act – activators of apoptotic CHOP UPR arm, primary screen, cell-based, CHO-CHOP luciferase reporter, luminescence, uHTS. UPR activation; percent of tunicamycin response over DMSO baseline. activation, % at 10 µM. 330,000 tested, 0.34% active. AID 449763, 2010;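 active = at 10 µM dose, activation of 40% or more, normalized to positive control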
#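 Test system: CHO-CHOP cells, stable luciferase reporter of PERK-eIF2a-CHOP signalling | Quantity: 500 CHO-CHOP cells per well | Buffer or medium: F12 plus 10% serum | Compound dosing: 10 µM single point, 0.5% DMSO | Schedule: 6 h compound treatment, 37 °C | Signal: Luciferase luminescence | Control set: Tunicamycin high control, DMSO low control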
# Numbers stand for hits; . = inactive; / = no result shown. This excerpt belongs to a sample that is enriched for hits.
SMILES,CHOP inhibitor,UPR XBP1 act,PvdQ inh,UPR CHOP act
O=C(Cc1ccccc1[N+](=O)[O-])OCC(=O)c1ccccc1Br,/,.,.,.
CCCCC(=O)N(CCOC)c1nnc(-c2cccnc2)s1,.,.,.,.
CCOC(=O)c1c(C)[nH]c(C(=O)OCC(=O)Nc2cc(C)nn2-c2ccccc2)c1C,/,.,.,.
C=C(C)CSc1nc(C)c(Cc2ccccc2)c(=O)[nH]1,76,.,.,.
CCCc1cc(C(=O)Nc2cccc(Cl)c2C)no1,/,.,.,.
Cc1ccc(S(=O)(=O)NN)c(C)c1N1CCCC1=O,.,.,.,.
Cc1cc2oc(=O)cc(CN3CCCCC3C)c2cc1C(C)C (stereo not given),/,.,.,.
COc1ccc(-c2cc(C(=O)Nc3c(Cl)cc(Cl)cc3Cl)c3ccccc3n2)cc1OC,78.6,.,.,.
CCOc1ccc(N=C2SC(C(=O)Nc3ccccc3C#N)C(N)=C2C(=O)Nc2ccc(Cl)cc2)cc1 (stereo not given),76,.,.,.
CCOC(=O)Cn1nnnc1CN(CCc1ccccc1)Cc1cc2cc(CC)ccc2[nH]c1=O,81,.,.,.
O=C(Nc1ccc(Cl)cc1)Nc1nc(-c2sccc2Br)cs1,.,.,.,.
Cc1ccc(CNc2ncnc3c2cnn3-c2ccccc2)cc1,95.3,.,.,.
CCOC(=O)c1c(C)[nH]c(N=Nc2ccc(C)cc2)c1C,91.5,.,.,.
O=C(Cn1ncc2c1-c1ccccc1OC2)Nc1ccc(S(=O)(=O)N2CCCCC2)cc1,86.4,.,.,.
CCCn1c(=O)c(C(=O)NNC(=O)c2ccc(Cl)cc2Cl)c(O)c2ccccc21,/,.,.,.
CCC(=O)n1nc(-c2ccccc2)nc1N,.,.,.,.
CC(C)(C)NC(=O)CCc1ncc(C(F)(F)F)cc1Cl,.,.,.,.
Cc1c(NC(=O)Cn2[nH]c(=O)c3ccccc3c2=O)c(=O)n(-c2ccccc2)n1C,.,.,.,.
COc1ccc(/C(C#N)=C/c2ccccn2)cc1,.,.,53,.
CCN1CCN(Cc2ccc(NC(=O)c3ccc(C)c(NC(=O)c4nccnc4N)c3)cc2C(F)(F)F)CC1,79,.,.,.
O=C(c1ccccc1N1CCOCC1)N1CCCC(Nc2ccc(F)cc2)C1 (stereo not given),/,.,.,.
CCc1ccc(NC(=O)c2ccc(F)c(S(=O)(=O)NCC3COc4ccccc4O3)c2)cc1 (stereo not given),78,.,.,.
Cc1cc2c(cc1C)CSC(c1ccccc1OC(=O)C(C)C)SC2,72,.,.,.
COc1ccc(-c2nc(CSCC(=O)NCCC3=CCCCC3)c(C)o2)cc1OC,.,.,.,.
O=C1CC(c2cc(F)ccc2F)c2cc3c(cc2N1)CCC3 (stereo not given),71.3,.,.,.
SMILES,CHOP inhibitor,UPR XBP1 act,PvdQ inh,UPR CHOP act
CCOC(=O)c1c(NC(=S)Nc2ccc(C)cc2)sc2c1CCC2,.,.,.,.
COc1ccc(OCC(=O)Nc2cccc(-c3nc4ccccc4o3)c2)cc1,75,.,.,.
O=C(Nc1cc(C(F)(F)F)ccc1Cl)C1CCN(c2nnc(-n3cccc3)s2)CC1,83,/,.,/
Cc1cc(C)cc(NC(=O)C2CCCN(c3nc(C)cc(C)n3)C2)c1 (stereo not given),70.4,.,.,.
CCCn1nnnc1NC(=O)c1ccc(C)cc1Cl,.,.,.,.
Cn1c(CC(=O)Nc2ccc(F)cc2)c(Sc2ccccc2)c2ccccc21,78.6,.,.,.
O=C(NCC1OCCc2ccccc21)c1ccc(NC(=O)c2ccccc2Cl)cc1 (stereo not given),.,.,.,.
Cc1ccsc1CNC(=O)c1c(-c2ccccc2)noc1C,.,.,.,.
COc1cccc(C(=O)N2CCN(C(=O)C3CC3)CC2)c1,/,.,.,.
CCOC(=O)c1c(C)[nH]c(N=Nc2cccc(C)c2)c1C,71.1,.,.,.
Cc1ccc(NC(=O)c2cc3ccccc3o2)cc1S(=O)(=O)N(C)C,.,/,.,/
COC(=O)c1ccc(N2CCN(S(=O)(=O)c3ccc(C)cc3)CC2)c([N+](=O)[O-])c1,75.4,.,.,.
COc1ccc(-c2nc3ccccc3s2)cc1,.,/,67.3,/
O=C(COC(=O)c1n[nH]c(=O)c2ccccc12)c1ccc(Cl)cc1,.,.,.,.
O=S(=O)(NCCCN1CCOCC1)c1ccc(Cl)s1,.,.,.,.
Cc1cccc(NC(=O)C2C(c3ccccc3)C2(Cl)Cl)c1 (stereo not given),74,.,.,.
CC1CN(C(=O)NCc2ccccc2)c2cc(Cl)ccc2O1 (stereo not given),/,.,.,.
Cc1cc(NCCCn2ccnc2)n2nc(-c3ccc(Cl)cc3)cc2n1,.,.,35,.
COc1ccc(NC(=O)c2cc(-c3ccccc3O)n[nH]2)cc1Cl,/,.,.,.
CC1=CC(=C(C#N)C#N)C=C(C)N1Cc1ccccc1,.,.,.,.
CCOC(=O)N1CCN(c2ccc(Cl)cc2)CC1,.,.,44,.
COc1cc(OC)cc(C(=O)Nn2c(C)nc3ccccc3c2=O)c1,.,.,.,.
CCOC(=O)c1cnc(-n2nc(C)cc2C)nc1NNc1cc(-c2ccccc2)nc(C)n1,74,.,/,.
Cc1ccc(C)c(NC(=O)Cc2coc3cc4c(cc23)CCC4)c1,85.1,.,.,.
COC(=O)c1ccc2c(=O)n(CCO)c(=S)[nH]c2c1,.,.,.,.
SMILES,CHOP inhibitor,UPR XBP1 act,PvdQ inh,UPR CHOP act
COc1ccc(-n2c(Cc3cccn3C)nnc2SCC(=O)Nc2ccccc2)cc1,.,.,.,.
CC(O)CNc1nc2sc3c(c2c(=O)n1CCc1ccccc1)CCCCC3 (stereo not given),91,.,.,.
COc1cc(C(c2nnnn2C2CCCC2)N2CCc3ccccc3C2)ccc1O (stereo not given),.,.,.,.
CC(C)(C)c1ccc(NC(=O)Nc2ccc3ccccc3n2)cc1,85,.,.,.
Cc1cc(C)nc(N2CCCC(C(=O)NCC(c3ccccc3)c3ccccc3)C2)n1 (stereo not given),.,.,.,.
O=C(COc1ccc(F)cc1)N1c2ccccc2CCc2ccccc21,.,.,.,.
O=C(NCCNC(=O)c1cc(OCC(F)(F)F)ccc1OCC(F)(F)F)Nc1ccc(Cl)cc1,.,.,/,.
CCCCOC(=O)C1=C(C)Nc2nnnn2C1c1ccccc1Cl (stereo not given),83.5,.,.,.
CCc1sc(-c2c(C#N)c(N)nc3c2CCCCCC3)cc1[N+](=O)[O-],76.0,.,.,.
C(=N\Nc1nc(-c2ccccn2)nc2ccccc12)/c1ccccc1,88,.,/,527
COc1ccc(/C=C/c2nc(N)nc(-c3ccccc3O)n2)cc1,78,.,.,.
COc1ccc(C(=O)Nc2cccc(-c3nnc(-c4ccco4)o3)c2)cc1,72,.,.,.
